# In article PMC10160980 (Proceedings of the National Academy of Sciences of the …, 2023):
# Assays:
# GIV–Gαi3 binding = GIV–Gαi3 binding (Rattus norvegicus, UniProt P08753); details: cell-free systems; cited from earlier work
# GIV binding to Gαi3 = GIV binding to Gαi3 (Rattus norvegicus, UniProt P08753); experiment: Fluorescence polarization
# [1] = Hydrolytic processing of IGGi-11me by cytosolic fraction of MDA-MB-231 cells; type: in vitro ADME, human; details: 2 hours, 37 °C
# Stability in plasma = type: in vitro ADME; details: preliminary results
# MDA-MB-231 cells [2] = type: cell-based, human
# MDA-MB-231 cells (CXCR4) = experiment: SDF-1α mediated cell migration, MDA-MB-231; type: cell-based, human; details: SDF-1α as chemoattractant; up to 100 μM
# BT-549 cells = experiment: Tumor cell migration, BT-549; type: cell-based, human; details: 1-100 μM
# In short: (§1)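 Chemotactic migration toward FBS was measured in a modified Boyden chamber across a range of test compound concentrations. IC50 was derived from the concentration–response data. Results are mean ± SEM (N ≥ 3).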
# Hs578T cells = experiment: Tumor cell migration, Hs578T; type: cell-based, human; details: 1-100 μM
# In short: as §1
# [3] = test system: GIV-depleted (shGIV) MDA-MB-231 cells; experiment: Tumor cell migration, GIV-depleted MDA-MB-231; type: cell-based, human; details: 100 μM
# In short: (§2)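 GIV-depleted (shGIV) and matched control (shControl) cells were run side by side in a modified Boyden-chamber assay of chemotactic migration toward FBS with test compound. Results are mean ± SEM (N ≥ 3).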
# [4] = test system: GIV-depleted (shGIV) HeLa cells; experiment: Tumor cell migration, GIV-depleted HeLa; type: cell-based, human
# In short: as §2
# MDA-MB-231 cells [5] = experiment: Cell viability assay; type: cell-based, human; details: up to 100 μM, 24 h
# In short: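 Cell viability was measured after 24 h incubation with test compound at indicated concentrations. IC50 was derived from the concentration-response data. Mean ± SEM, N ≥ 3.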
# MCF-10A cells [6] = experiment: Cell viability assay, MCF-10A; type: cell-based, human; details: 100 μM, 24 h
# In short: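 Single-concentration viability screen at 100 μM in MCF-10A cells, run alongside MDA-MB-231 and MCF-7. Values are the mean of N = 3.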
# [7] = test system: Akt phosphorylation at S473 in MDA-MB-231 cells; experiment: EGF-stimulated Akt activation; type: cell-based, human
# In short: (§3)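 Cells were preincubated with a range of test compound concentrations, then stimulated with EGF for 5 min (1.6 nM for MDA-MB-231, 50 nM for HeLa). Cells were then lysed and Akt activation was read by immunoblotting.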
# [8] = test system: Akt phosphorylation at S473 in HeLa cells; experiment: EGF-stimulated Akt activation; type: cell-based, human; details: EGF 50 nM, 5 min
# In short: as §3
# [9] = test system: Akt activation in GIV-depleted cells (shGIV); experiment: EGF-stimulated Akt activation in GIV-depleted cells; type: cell-based, human; details: 100 μM
# In short: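 GIV-depleted (shGIV) and control (shControl) cells were handled the same way: preincubation with test compound, EGF stimulation for 5 min, lysis, then immunoblotting for Akt activation.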
# [10] = test system: Akt activation upon stimulation of the GPCR CXCR4 in MDA-MB-231 cells; experiment: SDF-1α-stimulated Akt activation; type: cell-based, human; details: SDF-1α 100 ng/mL, 10 min; IGGi-11me 100 μM; PTX 100 ng/mL
# [11] = test system: endogenous β-adrenergic receptors (cAMP via Gαs); experiment: Luminescence-based cAMP; type: cell-based, human; details: 100 μM; isoproterenol 100 nM; HEK293T
# In short: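 HEK293T cells expressing the Glosensor luminescent cAMP sensor plus α2A-AR or GABA_BR were pretreated with test compound (100 μM) or DMSO. They were then stimulated with isoproterenol (100 nM), with or without prestimulation by brimonidine (1 μM) or GABA (100 μM). Luminescence was recorded. Mean ± SEM, N ≥ 3; ANOVA.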
# MDA-MB-231 cells [12] = experiment: Matrigel cultures, MDA-MB-231; type: cell-based, human; details: 100 μM for 2 days, culture 7 days
# MCF-10A cells [13] = experiment: Matrigel cultures, MCF-10A; type: cell-based, human; details: 100 μM
# MDA-MB-231 cells [14] = experiment: Growth of pretreated MDA-MB-231 cells on plastic dishes; type: cell-based, human; details: cells treated overnight with 100 μM
# GIV binding to Gαi3, sequence (P08753 whole entry): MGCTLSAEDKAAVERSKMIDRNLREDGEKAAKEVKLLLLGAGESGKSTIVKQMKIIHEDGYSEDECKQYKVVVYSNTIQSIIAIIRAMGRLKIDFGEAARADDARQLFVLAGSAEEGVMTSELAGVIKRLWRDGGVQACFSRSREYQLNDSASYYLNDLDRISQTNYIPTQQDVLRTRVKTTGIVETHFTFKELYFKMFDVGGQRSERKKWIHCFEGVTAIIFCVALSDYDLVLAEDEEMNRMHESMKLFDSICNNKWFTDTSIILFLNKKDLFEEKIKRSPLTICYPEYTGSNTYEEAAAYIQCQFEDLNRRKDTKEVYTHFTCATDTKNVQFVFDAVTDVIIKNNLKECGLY
# GIV–Gαi3 binding, sequence (P08753 whole entry): as above
compound,measurement,setting,value
O=C(Nc1cccc(C(=O)Nc2ccc(S(=O)(=O)O)c3cc(S(=O)(=O)O)cc(S(=O)(=O)O)c23)c1)Nc1cccc(C(=O)Nc2ccc(S(=O)(=O)O)c3cc(S(=O)(=O)O)cc(S(=O)(=O)O)c23)c1 [NF023],disruption of the GIV–Gαi interaction,GIV–Gαi3 binding,disrupts the GIV–Gαi interaction
COC(=O)CCCN(C)S(=O)(=O)c1ccc2c(c1)Cc1cc(S(=O)(=O)N(C)CCCC(=O)OC)ccc1-2 [IGGi-11me],"potency as inhibitor of GIV–Gαi3 binding relative to IGGi-11, FP",GIV binding to Gαi3,lower potency compared to IGGi-11
same,conversion to IGGi-11 by cellular esterases,[1],converted to IGGi-11 by esterases present in the cytosol of MDA-MB-231 cells
same,stability in plasma,Stability in plasma,rapidly degraded in plasma
same,"inhibition of MDA-MB-231 cell migration, dose dependence","MDA-MB-231 cells [2]; FBS as chemoattractant, 1-100 μM, preincubation",efficiently reduced their ability to migrate
same,potency on migration of MDA-MB-231 relative to MCF-7,MDA-MB-231 cells [2]; GIV^High vs GIV^Low,approximately four times more potent
same,MDA-MB-231 cell migration toward SDF-1α,MDA-MB-231 cells (CXCR4),did not affect MDA-MB-231 cell migration
same,inhibition of BT-549 cell migration,BT-549 cells,potency similar to that seen for MDA-MB-231 cells
same,inhibition of Hs578T cell migration,Hs578T cells,potency similar to that seen for MDA-MB-231 cells
same,cell migration of GIV-depleted MDA-MB-231 cells,[3],had no effect on MDA-MB-231 cell migration upon GIV depletion
same,cell migration of GIV-depleted HeLa cells,[4],inhibition of tumor cell migration is lost upon depletion of GIV
same,viability of MDA-MB-231 cells,MDA-MB-231 cells [5],did not affect the viability
same,viability of MCF-10A cells,MCF-10A cells [6],did not affect the viability
same,"EGF-stimulated phosphorylation of Akt at S473, MDA-MB-231","[7]; EGF 1.6 nM, 5 min, PTX 100 ng/mL","reduced, in a dose-dependent manner, the phosphorylation of Akt at S473"
same,total amount of GIV or Gαi,[7]; immunoblot,did not change the total amount of GIV or Gαi
same,"EGF-stimulated phosphorylation of Akt at S473, HeLa",[8],"reduced, in a dose-dependent manner, the phosphorylation of Akt at S473"
same,EGF-stimulated Akt activation in GIV-depleted cells,[9],failed to further reduce Akt activation in GIV-depleted cells
same,"SDF-1α-stimulated Akt activation, MDA-MB-231",[10],does not block Akt activation
same,cAMP response to isoproterenol in the absence of Gi-mediated regulation,[11],had no effect
same,growth of MDA-MB-231 cells in Matrigel cultures,MDA-MB-231 cells [12],overall reduction of cell growth
same,growth of MCF-10A cells in Matrigel cultures,MCF-10A cells [13],did not affect the growth of nontransformed MCF-10A breast cells in Matrigel cultures
same,growth of pretreated MDA-MB-231 cells on plastic dishes,MDA-MB-231 cells [14],had no effect
